Legend:
Candida albicans [1] = experiment: Antifungal activity against Candida albicans cgmcc2.2086 measured after 48 hrs in presence of CaCl by broth microdilution method; format: functional
Staphylococcus aureus [2] = experiment: Antibacterial activity against methicillin-resistant Staphylococcus aureus ATCC 43300 measured after 24 hrs; format: functional
In short: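 Broth microdilution modified from NCCLS. Mid-log bacteria at (0.5–1) × 10^5 CFU mL−1 in MHB, mixed with peptides serially diluted in 0.2% BSA. Incubated 24 h at 37 °C, read at A492. MIC taken as lowest concentration giving 95% growth inhibition. At least three independent experiments, each with three technical replicates.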

[3] = Conformational stability in pH 7.4 sodium phosphate buffer assessed as absorption spectra at minimum dichroic band at 35 uM by CD spectra analysis; format: physicochemical; details: pH 7.4, 35 µM
In short: (§1)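 CD spectra from 190 to 250 nm of peptide at 35 μM in 10 mM PBS, 30 mM SDS micelles or 50% TFE, recorded in a 1.0-mm quartz cell. Ellipticity was converted to mean residue ellipticity. Three independent scans, each averaged over more than 3 runs.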

[4] = Cytotoxicity against mouse RAW264.7 cells assessed as cell viability at 2 to 64 uM measured after 18 to 24 hrs by MTT assay relative to control; format: cell-based; details: RAW264.7 cells, read-out: Activity
In short: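 MTT assay: RAW264.7 cells seeded at 1.0–2.0×10^4 per well and exposed to peptide (2–64 µM) for 18–24 h at 37 °C in 5% CO2. MTT (0.5 mg/mL) added for 4 h, formazan dissolved in DMSO, read at 570 nm. At least three independent experiments with triplicate wells.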

Escherichia coli [5] = experiment: Antibacterial activity against Escherichia coli ATCC 25922 measured after 18 to 24 hrs in presence of NH4Cl; format: functional
[6] = Therapeutic index, ratio of MHC10 for hemolytic activity in human RBC to MIC95 against Candida albicans cgmcc2.2086; format: toxicity; details: human red blood cells (erythrocytes), read-out: TI
In short: (§2)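 Therapeutic index = MHC divided by MIC. MHC is the lowest concentration giving >10% lysis of human RBC (1 h, 37 °C, 1-128 µM, A576). MIC is 95% growth inhibition by broth microdilution: bacteria in MHB 24 h at 37 °C; Candida in MOPS-buffered RPMI 1640 at (0.5–1) × 10^3 CFU mL−1, 48 h at 28 °C.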

[7] = Antibacterial activity against Salmonella pullorum ATCC 7913 measured after 24 hrs; format: functional, Salmonella enterica subsp. enterica serovar Pullorum; details: Salmonella enterica, ATCC 7913, 24 h
In short: (§3)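 Broth microdilution adapted from NCCLS. Mid-log bacteria were diluted in MHB to a final (0.5–1) × 10^5 CFU mL−1. Peptides were serially diluted in 0.2% BSA and mixed with an equal volume of cells. After 24 h at 37 °C, MIC was read at A492 as the lowest concentration inhibiting 95% of growth. At least three independent experiments, each with three technical replicates.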

Candida albicans [8] = experiment: Antifungal activity against Candida albicans cgmcc2.2086 measured after 48 hrs in presence of ZnCl by broth microdilution method; format: functional
Escherichia coli [9] = experiment: Antibacterial activity against Escherichia coli ATCC 25922 measured after 18 to 24 hrs in presence of KCl; format: functional
[10] = Conformational stability in 50% trifluoro-ethyl alcohol assessed as alpha-helical structural propensity by measuring absorption spectra at minimum dichroic band at 35 uM by CD spectra analysis; format: physicochemical; in short: as §1
[11] = Therapeutic index, ratio of MHC10 for hemolytic activity in human RBC to MIC95 against Staphylococcus epidermidis ATCC 12228; format: toxicity; details: human red blood cells (erythrocytes), read-out: TI; in short: as §2
[12] = Therapeutic index, ratio of MHC10 for hemolytic activity in human RBC to MIC95 against Escherichia coli ATCC 25922; format: toxicity; details: human red blood cells (erythrocytes), pooled result: one value given for 9 cell lines, strains, targets or settings, read-out: TI; in short: as §2
Staphylococcus aureus [13] = experiment: Antibacterial activity against Staphylococcus aureus ATCC 29213 measured after 18 to 24 hrs in presence of MgCl2; format: functional
Candida parapsilosis = experiment: Antifungal activity against Candida parapsilosis cgmcc2.3989 measured after 48 hrs by broth microdilution method; format: functional
In short: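 Modified CLSI M27-A2 microdilution. Yeast colonies were diluted in MOPS-buffered RPMI 1640 to a final (0.5–1) × 10^3 CFU mL−1 and mixed with an equal volume of peptide serially diluted in 0.2% BSA. After 48 h at 28 °C, MIC was read at A492 as the lowest concentration inhibiting 95% of growth. At least three independent experiments, each with three technical replicates.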

Escherichia coli [14] = experiment: Antibacterial activity against Escherichia coli K88 measured after 24 hrs; format: functional; in short: as §3
Salmonella typhimurium [15] = experiment: Antibacterial activity against Salmonella typhimurium C7731 measured after 24 hrs; format: functional, Salmonella enterica subsp. enterica serovar Typhimurium; in short: as §3
Escherichia coli [16] = experiment: Bactericidal activity against Escherichia coli K88 incubated for 24 hrs followed by replating on agar plate and measured after overnight incubation; format: functional
In short: (§4)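 Mid-log bacteria diluted in MHB to (0.5–1) × 10^5 CFU/mL and mixed 1:1 with peptide serially diluted in 0.2% BSA. After 24 h at 37 °C, 50 μL of each mixture was plated on agar and incubated overnight. MBC taken as the lowest concentration killing >99.9% of cells. At least three independent experiments, each with three technical replicates.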

Salmonella typhimurium [17] = experiment: Bactericidal activity against Salmonella typhimurium C7731 incubated for 24 hrs followed by replating on agar plate and measured after overnight incubation; format: functional; in short: as §4
Escherichia coli [18] = experiment: Bactericidal activity against Escherichia coli 078 incubated for 24 hrs followed by replating on agar plate and measured after overnight incubation; format: functional
In short: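 After the 24 h, 37 °C MHB microdilution (0.5–1 × 10^5 CFU mL−1 inoculum, peptides diluted in 0.2% BSA), 50 μL from each well was plated on agar and incubated overnight. MBC was taken as the lowest concentration killing >99.9% of cells. Three or more independent experiments, each with triplicate technical replicates.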

Salmonella typhimurium [19] = experiment: Bactericidal activity against Salmonella typhimurium ATCC 14028 incubated for 24 hrs followed by replating on agar plate and measured after overnight incubation; format: functional; in short: as §4
Escherichia coli [20] = experiment: Bactericidal activity against Escherichia coli UB1005 incubated for 24 hrs followed by replating on agar plate and measured after overnight incubation; format: functional; in short: as §4
[21] = Lodderomyces parapsilosis, cgmcc2.3989, 48 h
[22] = Salmonella enterica, C7731, 24 h
[23] = Salmonella enterica subsp. enterica serovar Typhimurium

Substance | MIC95 (Candida albicans [1]; cgmcc2.2086, 48 h) | MIC95 (Staphylococcus aureus [2]; ATCC 43300, 24 h) | Wavelength of minimum CD band [3] | viability at up to 64 µM [4] | MIC95 (Escherichia coli [5]) | selectivity ratio [6] | MIC95 [7] | MIC95 (Candida albicans [8]; cgmcc2.2086, 48 h) | MIC95 (Escherichia coli [9]) | Stability [10] | selectivity ratio [11] | selectivity ratio [12] | MIC95 (Staphylococcus aureus [13]) | MIC95 (Candida parapsilosis; [21]) | MIC95 (Escherichia coli [14]; K88, 24 h) | MIC95 (Salmonella typhimurium [15]; [22]) | other results
H-AAKIILNPKFR-NH2 | > 128 µM | > 128 µM | 200 nm | 90 to 100% | > 128 µM | 2 | > 128 µM | > 128 µM | 128 µM | Unstable | 2 | 2 | > 128 µM | > 128 µM | > 128 µM | > 128 µM | 
POLYMYXIN B |  |  |  |  | 2 µM |  |  |  | 2 µM |  |  |  | 32 µM |  |  |  | MBC>99.9 (Escherichia coli [16]): 1 µM; MIC95 (Candida albicans [1]): > 128 µM; MIC95 (Staphylococcus aureus [2]): 64 µM; MBC>99.9 (Salmonella typhimurium [17]; [23]): 4 µM; MIC95 (Candida albicans [8]): 32 µM; MBC>99.9 (Escherichia coli [18]): 1 µM; MBC>99.9 (Salmonella typhimurium [19]; [23]): 2 µM; MIC95 (Candida parapsilosis): 8 µM; MIC95 (Escherichia coli [14]): 0.5 µM; MBC>99.9 (Escherichia coli [20]): 2 µM; MIC95 (Salmonella typhimurium [15]; [23]): 2 µM
H-AARIILRDRFR-NH2 | > 128 µM | > 128 µM | 200 nm | 90 to 100% | > 128 µM | 2 | > 128 µM | > 128 µM | 128 µM |  | 2 | 2 | > 128 µM | > 128 µM | > 128 µM | > 128 µM | Activity [10]: 208 to 222 nm
H-AARIILRPRFR-NH2 | > 128 µM | > 128 µM | 200 nm | 90 to 100% | 16 µM | 2 | 16 µM | > 128 µM | 16 µM | Unstable | 2 | 16 | > 128 µM | > 128 µM | 16 µM | 16 µM | MBC (Escherichia coli [16]; K88, 24 h, read-out: MBC>99.9): 32 µM; MBC (Salmonella typhimurium [17]; Salmonella enterica, C7731, 24 h, read-out: MBC>99.9): 32 µM; MBC (Escherichia coli [18]; Escherichia coli, 078, 24 h, read-out: MBC>99.9): 16 µM; MBC (Salmonella typhimurium [19]; Salmonella enterica, ATCC 14028, 24 h, read-out: MBC>99.9): 32 µM; MBC (Escherichia coli [20]; UB1005, 24 h, read-out: MBC>99.9): 16 µM
